Calls of active or inactive are those of the source.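 The calls were made as follows, unless noted: active = viability at or below 10% of carrier control in both of two separate runs; inconclusive = viability at or below 10% in only one of the two runs; inactive = the rest.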

The first assay in a line: reduced viability of SK-BR-3 breast cancer cells – cell-based, 24 h, human, pilot screen (AID 572).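 Also: compound exposure lasted between 18 and 24 h rather than exactly 24 h; 100% = carrier-treated control wells.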 The following applies: SK-BR-3 viability, CellTiter-Glo luminescence, at 10 µM, stronger effect = lower value.
For `CC1(C)Cc2cccc(OCC(=O)O)c2O1`, the viability is 107% (inactive).

Take `CCn1cc(C(=O)O)c(=O)c2cc(F)c(N3CCN(C(=O)Nc4ccccc4)CC3)cc21`: the viability is 108% (inactive).

In the case of `[O-][n+]1c2ccc3nonc3c2nn1-c1ccccc1Cl`, the viability is 136% (inactive).

As to `Cc1oc(-c2ccccc2Cl)nc1CSCC(=O)N1CCCC1`, the viability was 72% (inactive).

On to `CC(NC(=O)Cc1cccs1)c1ccc2c(c1)OCO2` (stereo not given), for which the viability was 125% (inactive).

`O=C(NCc1ccco1)c1csc(Nc2ccccc2Cl)n1`: the viability is 70.5% (inactive).

For `O=C(Nc1ccc2c(c1)OCO2)C1CCCN1C(=O)Nc1ccccc1F` (stereo not given), the viability is 110% (inactive).

Take `COCCNC(=O)CC(NS(=O)(=O)c1ccc(NC(C)=O)cc1)C(C)C` (stereo not given): the viability is 97% (inactive).

Take `Cc1ccc(S(=O)(=O)NCCN2CCOCC2)cc1C`: the viability was 88.5% (inactive).

`Cc1n[nH]c(C)c1S(=O)(=O)N1CCN(c2ccccn2)CC1`: the viability was 99.5% (inactive).

As for `COCCNC(=O)CN(C)S(=O)(=O)c1ccc2c(c1)OCCO2`, the viability was 107% (inactive).

As for `Cc1cc(C(F)F)n2nc(C(=O)Nc3ccc(S(=O)(=O)N4CCCCCC4)cc3)nc2n1`, the viability was 74% (inactive).

Turning to `O=C(O)C1C2C=CC(O2)C1C(=O)NCc1ccc(Cl)cc1` (stereo not given), the viability is 107% (inactive).

In the case of `Cc1ccc(NC2c3ncccc3C(=O)N2C2CCCCC2)cc1C` (stereo not given), the viability was 98.5% (inactive).

For the compound `C=CCOc1ccc(C2C(C(=O)c3ccco3)=C(O)C(=O)N2Cc2cccnc2)cc1` (stereo not given), the viability was 108% (inactive).

In the case of `COCCNC(=O)C(c1ccncc1)N(C(=O)Cn1nnc2ccccc21)c1ccc(OC)cc1` (stereo not given), the viability is 96% (inactive).

In the case of `CCOc1ccc(NC(=O)CSc2nnc(Cc3cccn3C)n2-c2ccc(OC)cc2)cc1`, the viability was 82% (inactive).

For the compound `CCOC(=O)N1CCC(O)(c2cc(C)c(C)cc2C)CC1`, the viability is 102% (inactive).

As to `Clc1cccc(Nc2c3c(nc4ncnn24)CCC3)c1`, the viability was 94.5% (inactive).

For the compound `O=c1cc(-c2ccc(Cl)cc2)[nH][nH]1`, the viability was 108% (inactive).

With `Cc1nc(N)c(C#N)c(-c2cccnc2)c1C`, the viability is 94% (inactive).

Take `CCOC(=O)c1c(NC(=O)OC)sc(C(=O)N(C)C)c1C`: the viability was 109% (inactive).

`O=C(NCCO)c1scc2c1OCCO2`: the viability is 104% (inactive).

In the case of `c1ccc2c(c1)Cn1c-2nc2ccccc21`, the viability is 114% (inactive).

For `CCOC(=O)C1=C(C)Nc2ncnn2C1c1ccccc1F` (stereo not given), the viability is 94% (inactive).

Consider `Cc1nc2ccc(NC(=O)N3CCOCC3)cc2s1`, for which the viability is 87.5% (inactive).

Take `Nc1nnnn1/N=C/c1ccccc1OCc1ccccc1`: the viability is 118% (inactive).

In the case of `COc1cccc(-c2noc(-c3cccs3)n2)c1`, the viability is 96.5% (inactive).

With `CC1CCN(S(=O)(=O)c2ccc(S(=O)(=O)NCC(=O)C(C)(C)C)cc2)CC1`, the viability was 108% (inactive).

As for `OCCN1CCN(CC(O)COc2ccc3ccccc3c2)CC1` (stereo not given), the viability was 88.5% (inactive).

With `O=C(NCc1cccnc1)c1ccccc1Br`, the viability is 110% (inactive).

As for `C=CCNC(=O)c1cccc(Br)c1`, the viability was 92% (inactive).

Regarding `CC(c1nnc(SCC(=O)Nc2sccc2C#N)n1-c1ccc(Cl)cc1)N(C)C` (stereo not given), the viability is 103% (inactive).

For `O=C(c1cc(S(=O)(=O)N2CCOCC2)ccc1F)N1CCCc2ccccc21`, the viability was 99% (inactive).

With `CC(C)Oc1ccc(N2CC(C(=O)Nc3ccccc3F)CC2=O)cc1` (stereo not given), the viability was 101% (inactive).

Regarding `COCCn1c(C23CC4CC(CC(C4)C2)C3)n[nH]c1=S`, the viability is 90% (inactive).

Consider `COc1cccc(C2=Nn3c(nnc3-c3ccccc3O)SC2)c1`, for which the viability was 100% (inactive).

`COc1cc(OC)c(OC)cc1CN(C)CCc1ccccn1`: the viability is 104% (inactive).

As to `CC(=O)c1c(C)nn(CC(O)COc2ccc3c(c2)CCC3)c1C` (stereo not given), the viability is 93.5% (inactive).

Turning to `Cc1cccn2cc(-c3ccccc3)nc12`, the viability was 78% (inactive).

The nature of another assay: HUVEC growth inhibition – cell-based, human, primary screen (AID 575;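 active = viability at or below 30% in both replicate assays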;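 also: 100% = median of untreated cell wells with 0.1% DMSO on each plate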). The following applies: HUVEC proliferation, CellTiter-Glo luminescence, 72 h; at 10 µM; stronger effect = lower value. The essentials:
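Test system: HUVEC primary cells. Quantity: 1250 endothelial cells in each well. Dosing: single-point 10 µM, DMSO 0.1% final. Incubation: 72 h treatment at 37 °C. Measured by: CTG luminescence. Control set: DMSO cell controls and MePR drug controls. Plate: collagen-coated 384-well format.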
On to `CC1(C)Cc2cccc(OCC(=O)O)c2O1`, for which the viability was 94.5% (inactive).

Consider `CCn1cc(C(=O)O)c(=O)c2cc(F)c(N3CCN(C(=O)Nc4ccccc4)CC3)cc21`, for which the viability is 111% (inactive).

As for `[O-][n+]1c2ccc3nonc3c2nn1-c1ccccc1Cl`, the viability is 89.3% (inactive).

As for `Cc1oc(-c2ccccc2Cl)nc1CSCC(=O)N1CCCC1`, the viability is 79.4% (inactive).

On to `CC(NC(=O)Cc1cccs1)c1ccc2c(c1)OCO2` (stereo not given), for which the viability is 108% (inactive).

For the compound `O=C(NCc1ccco1)c1csc(Nc2ccccc2Cl)n1`, the viability was 60.5% (inactive).

Regarding `O=C(Nc1ccc2c(c1)OCO2)C1CCCN1C(=O)Nc1ccccc1F` (stereo not given), the viability was 104% (inactive).

As for `COCCNC(=O)CC(NS(=O)(=O)c1ccc(NC(C)=O)cc1)C(C)C` (stereo not given), the viability is 81.2% (inactive).

Turning to `Cc1ccc(S(=O)(=O)NCCN2CCOCC2)cc1C`, the viability is 91.7% (inactive).

`Cc1n[nH]c(C)c1S(=O)(=O)N1CCN(c2ccccn2)CC1`: the viability is 111% (inactive).

On to `COCCNC(=O)CN(C)S(=O)(=O)c1ccc2c(c1)OCCO2`, for which the viability was 104% (inactive).

As for `Cc1cc(C(F)F)n2nc(C(=O)Nc3ccc(S(=O)(=O)N4CCCCCC4)cc3)nc2n1`, the viability is 83.4% (inactive).

Regarding `O=C(O)C1C2C=CC(O2)C1C(=O)NCc1ccc(Cl)cc1` (stereo not given), the viability is 105% (inactive).

Consider `Cc1ccc(NC2c3ncccc3C(=O)N2C2CCCCC2)cc1C` (stereo not given), for which the viability was 91.7% (inactive).

Take `C=CCOc1ccc(C2C(C(=O)c3ccco3)=C(O)C(=O)N2Cc2cccnc2)cc1` (stereo not given): the viability was 119% (inactive).

Consider `COCCNC(=O)C(c1ccncc1)N(C(=O)Cn1nnc2ccccc21)c1ccc(OC)cc1` (stereo not given), for which the viability is 97.7% (inactive).

`CCOc1ccc(NC(=O)CSc2nnc(Cc3cccn3C)n2-c2ccc(OC)cc2)cc1`: the viability was 79.5% (inactive).

Regarding `CCOC(=O)N1CCC(O)(c2cc(C)c(C)cc2C)CC1`, the viability is 109% (inactive).

As to `Clc1cccc(Nc2c3c(nc4ncnn24)CCC3)c1`, the viability was 93% (inactive).

For `O=c1cc(-c2ccc(Cl)cc2)[nH][nH]1`, the viability was 93.5% (inactive).

`Cc1nc(N)c(C#N)c(-c2cccnc2)c1C`: the viability is 74.3% (inactive).

For `CCOC(=O)c1c(NC(=O)OC)sc(C(=O)N(C)C)c1C`, the viability was 112% (inactive).

As for `O=C(NCCO)c1scc2c1OCCO2`, the viability was 91.8% (inactive).

With `c1ccc2c(c1)Cn1c-2nc2ccccc21`, the viability was 120% (inactive).

Turning to `CCOC(=O)C1=C(C)Nc2ncnn2C1c1ccccc1F` (stereo not given), the viability is 116% (inactive).

For `Cc1nc2ccc(NC(=O)N3CCOCC3)cc2s1`, the viability was 93.8% (inactive).

Take `Nc1nnnn1/N=C/c1ccccc1OCc1ccccc1`: the viability is 78.9% (inactive).

As to `COc1cccc(-c2noc(-c3cccs3)n2)c1`, the viability is 75.1% (inactive).

Take `CC1CCN(S(=O)(=O)c2ccc(S(=O)(=O)NCC(=O)C(C)(C)C)cc2)CC1`: the viability is 92.7% (inactive).

As for `OCCN1CCN(CC(O)COc2ccc3ccccc3c2)CC1` (stereo not given), the viability is 92.8% (inactive).

On to `O=C(NCc1cccnc1)c1ccccc1Br`, for which the viability was 115% (inactive).

Regarding `C=CCNC(=O)c1cccc(Br)c1`, the viability is 89.4% (inactive).

Regarding `CC(c1nnc(SCC(=O)Nc2sccc2C#N)n1-c1ccc(Cl)cc1)N(C)C` (stereo not given), the viability was 91.8% (inactive).

Turning to `O=C(c1cc(S(=O)(=O)N2CCOCC2)ccc1F)N1CCCc2ccccc21`, the viability is 102% (inactive).

Regarding `CC(C)Oc1ccc(N2CC(C(=O)Nc3ccccc3F)CC2=O)cc1` (stereo not given), the viability was 92.6% (inactive).

`COCCn1c(C23CC4CC(CC(C4)C2)C3)n[nH]c1=S`: the viability was 79.5% (inactive).

For the compound `COc1cccc(C2=Nn3c(nnc3-c3ccccc3O)SC2)c1`, the viability is 89.4% (inactive).

As to `COc1cc(OC)c(OC)cc1CN(C)CCc1ccccn1`, the viability is 96.7% (inactive).

For `CC(=O)c1c(C)nn(CC(O)COc2ccc3c(c2)CCC3)c1C` (stereo not given), the viability was 94.4% (inactive).

Regarding `Cc1cccn2cc(-c3ccccc3)nc12`, the viability is 79.2% (inactive).

The record behind these values is PubChem BioAssay.
